Data from ChEMBL document CHEMBL1938353, “Discovery and optimization of aminopyrimidinones as potent and state-dependent Nav1.7 antagonists” (Bioorg Med Chem Lett, 2012).
Converted amounts (≈) assume the structure as drawn.

Legend:
[1] = biological target: T1, Sodium channel protein type 9 subunit alpha (Homo sapiens, UniProt Q15858); assay: Antagonist activity at 20% inactivated human sodium channel Nav1.7 expressed in human HEK293 cells by manual patch-clamp electrophysiological assay; format: functional, cell-based
In short: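 Manual electrophysiology on hNav1.7; holding voltage set, and adjusted as needed during the experiment, to give steady 20% inactivation. […] Values are the average of at least two determinations.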

[2] = Clearance in Sprague-Dawley rat at 0.5 mg/kg, iv; format: ADME, organism-based; set-up: dose 0.5 mg/kg, route intravenous; conditions: in vivo
[3] = biological target: T1, Sodium channel protein type 9 subunit alpha; assay: Antagonist activity at non-inactivated human sodium channel Nav1.7 expressed in human HEK293 cells by manual patch-clamp electrophysiological assay; format: functional, cell-based
In short: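 Manual electrophysiology on fully noninactivated hNav1.7 with holding voltage set to -140 mV. […] Values are the average of at least two determinations.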

[4] = Solubility of the compound in phosphate buffer saline; format: physicochemical; conditions: phosphate buffered saline
[5] = Half life in Sprague-Dawley rat at 0.5 mg/kg, iv; format: ADME, organism-based; set-up: dose 0.5 mg/kg, route intravenous; conditions: in vivo
MDR1 (P-gp) = assay: Apparent permeability across pig LLC-PK1 cells over expressing human MDR1 at 5 uM in presence 0.1 % BSA; format: ADME, cell-based, Sus scrofa
In short: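 MDR1-LLC-PK1 pig kidney cells expressing human MDR1. Compound tested at 5 µM with 0.1% BSA. Permeability is the average of the apical-to-basolateral and basolateral-to-apical apparent permeability values.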

[6] = biological target: Voltage-gated inwardly rectifying potassium channel KCNH2 (Homo sapiens, UniProt Q12809); assay: Displacement of dofetilide from human ERG
[7] = Volume of distribution at steady state in Sprague-Dawley rat at 0.5 mg/kg, iv; format: ADME, organism-based; set-up: dose 0.5 mg/kg, route intravenous; conditions: in vivo, read-out: Vdss
[8] = Solubility of the compound in simulated intestinal fluid; format: physicochemical
LLC-PK1 = assay: Efflux ratio of permeability from […] side in pig LLC-PK1 cells over expressing human MDR1; format: ADME, cell-based, Sus scrofa
In short: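 Pig kidney LLC-PK1 cells expressing human MDR1. Compound tested in the presence of 0.1% BSA. Apparent permeability was measured in both the apical-to-basolateral and basolateral-to-apical directions.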

[9] = biological target: T1, Sodium channel protein type 9 subunit alpha; assay: Antagonist activity at 20% inactivated human sodium channel Nav1.7 expressed in human HEK293 cells by patch-clamp electrophysiological assay; format: functional, cell-based
In short: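 Automated PatchXpress electrophysiology on hNav1.7 channels with an average 20% contribution from inactivated channels. Dose-response curves built from single-concentration tests on many cells. IC50 is the average of at least two determinations.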

[10] = biological target: Sodium channel protein type 5 subunit alpha (Homo sapiens, UniProt Q14524); assay: Antagonist activity at partially inactivated human sodium channel Nav1.5 expressed in human HEK293 cells by patch-clamp electrophysiological assay; format: functional, cell-based
[11] = Solubility of the compound in 0.01 N HCl; format: physicochemical
Hepatocyte = assay: Drug metabolism in rat hepatocytes assessed as glucuronide adduct formation at 18.7 mins; format: ADME, cell-based; conditions: 0.311667 h
Rattus norvegicus [12] = species: Rattus norvegicus; assay: Toxicity in rat assessed as reduction in total basic movement by open field test; format: organism-based; set-up: scale not given: the % may be the effect or the level left; conditions: in vivo
[13] = Ratio of drug level in brain to plasma in ip dosed rat; format: ADME, organism-based; conditions: brain and plasma, read-out: BPR
Rattus norvegicus [14] = species: Rattus norvegicus; assay: Toxicity in rat assessed as complete reduction in rearing behavior by open field test; format: organism-based; set-up: scale not given: the % may be the effect or the level left; conditions: in vivo
Liver microsomes [15] = assay: Metabolic stability in human liver microsomes after 15 mins; format: ADME, Microsome; conditions: 0.25 h
Liver microsomes [16] = assay: Metabolic stability in rat liver microsomes after 15 mins; format: ADME, Microsome; conditions: 0.25 h

Sodium channel protein type 5 subunit alpha, sequence (Q14524 whole entry): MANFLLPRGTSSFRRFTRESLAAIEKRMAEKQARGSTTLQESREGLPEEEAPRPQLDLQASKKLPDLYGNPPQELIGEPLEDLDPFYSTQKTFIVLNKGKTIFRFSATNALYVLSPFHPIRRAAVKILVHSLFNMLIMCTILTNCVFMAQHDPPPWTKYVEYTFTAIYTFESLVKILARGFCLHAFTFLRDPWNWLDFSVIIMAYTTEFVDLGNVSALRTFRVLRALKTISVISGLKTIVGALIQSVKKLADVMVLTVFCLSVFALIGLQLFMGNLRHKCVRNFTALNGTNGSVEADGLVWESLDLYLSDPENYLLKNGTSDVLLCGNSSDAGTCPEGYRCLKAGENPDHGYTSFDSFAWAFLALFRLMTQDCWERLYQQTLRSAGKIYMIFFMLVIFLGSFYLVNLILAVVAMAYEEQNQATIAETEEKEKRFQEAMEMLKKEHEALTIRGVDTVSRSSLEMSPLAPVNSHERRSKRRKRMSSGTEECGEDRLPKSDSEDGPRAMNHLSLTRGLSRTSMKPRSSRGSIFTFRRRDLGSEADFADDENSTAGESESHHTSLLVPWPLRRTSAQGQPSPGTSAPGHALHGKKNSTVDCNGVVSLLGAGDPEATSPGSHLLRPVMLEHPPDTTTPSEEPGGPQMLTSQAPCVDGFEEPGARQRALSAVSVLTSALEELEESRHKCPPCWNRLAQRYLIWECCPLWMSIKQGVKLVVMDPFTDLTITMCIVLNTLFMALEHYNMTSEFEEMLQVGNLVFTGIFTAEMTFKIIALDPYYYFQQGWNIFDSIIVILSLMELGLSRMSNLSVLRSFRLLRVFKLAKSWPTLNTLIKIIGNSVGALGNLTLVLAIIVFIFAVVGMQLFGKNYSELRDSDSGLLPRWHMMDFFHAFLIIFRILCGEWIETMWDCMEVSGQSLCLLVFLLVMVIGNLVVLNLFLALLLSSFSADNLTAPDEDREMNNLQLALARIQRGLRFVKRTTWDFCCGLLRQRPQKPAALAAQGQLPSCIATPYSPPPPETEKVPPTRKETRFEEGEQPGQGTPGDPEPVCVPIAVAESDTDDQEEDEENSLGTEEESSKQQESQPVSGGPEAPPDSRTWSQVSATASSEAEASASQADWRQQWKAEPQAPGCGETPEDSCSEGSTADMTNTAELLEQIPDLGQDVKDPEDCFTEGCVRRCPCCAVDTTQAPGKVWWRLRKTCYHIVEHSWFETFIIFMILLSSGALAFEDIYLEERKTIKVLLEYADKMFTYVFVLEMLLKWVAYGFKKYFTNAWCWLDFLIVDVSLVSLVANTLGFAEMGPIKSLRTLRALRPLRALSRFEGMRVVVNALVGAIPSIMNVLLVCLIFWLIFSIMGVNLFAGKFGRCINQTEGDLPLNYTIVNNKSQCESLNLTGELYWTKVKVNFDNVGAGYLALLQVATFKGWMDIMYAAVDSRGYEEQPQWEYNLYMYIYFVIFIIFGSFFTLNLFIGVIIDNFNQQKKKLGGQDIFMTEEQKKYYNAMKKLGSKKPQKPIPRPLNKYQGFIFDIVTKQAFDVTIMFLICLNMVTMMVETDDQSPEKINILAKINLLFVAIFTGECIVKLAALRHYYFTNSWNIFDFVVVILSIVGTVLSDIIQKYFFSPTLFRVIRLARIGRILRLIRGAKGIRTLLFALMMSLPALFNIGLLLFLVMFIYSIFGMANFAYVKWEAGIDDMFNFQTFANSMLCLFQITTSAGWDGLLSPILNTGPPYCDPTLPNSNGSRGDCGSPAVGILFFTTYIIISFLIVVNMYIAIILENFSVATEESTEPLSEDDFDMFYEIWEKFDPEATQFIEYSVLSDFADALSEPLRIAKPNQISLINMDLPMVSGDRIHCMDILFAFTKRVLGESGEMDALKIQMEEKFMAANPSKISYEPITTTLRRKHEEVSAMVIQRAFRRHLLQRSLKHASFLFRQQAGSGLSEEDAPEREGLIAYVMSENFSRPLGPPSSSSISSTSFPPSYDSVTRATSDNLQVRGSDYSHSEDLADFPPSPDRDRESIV
T1 sequence (Q15858 whole entry): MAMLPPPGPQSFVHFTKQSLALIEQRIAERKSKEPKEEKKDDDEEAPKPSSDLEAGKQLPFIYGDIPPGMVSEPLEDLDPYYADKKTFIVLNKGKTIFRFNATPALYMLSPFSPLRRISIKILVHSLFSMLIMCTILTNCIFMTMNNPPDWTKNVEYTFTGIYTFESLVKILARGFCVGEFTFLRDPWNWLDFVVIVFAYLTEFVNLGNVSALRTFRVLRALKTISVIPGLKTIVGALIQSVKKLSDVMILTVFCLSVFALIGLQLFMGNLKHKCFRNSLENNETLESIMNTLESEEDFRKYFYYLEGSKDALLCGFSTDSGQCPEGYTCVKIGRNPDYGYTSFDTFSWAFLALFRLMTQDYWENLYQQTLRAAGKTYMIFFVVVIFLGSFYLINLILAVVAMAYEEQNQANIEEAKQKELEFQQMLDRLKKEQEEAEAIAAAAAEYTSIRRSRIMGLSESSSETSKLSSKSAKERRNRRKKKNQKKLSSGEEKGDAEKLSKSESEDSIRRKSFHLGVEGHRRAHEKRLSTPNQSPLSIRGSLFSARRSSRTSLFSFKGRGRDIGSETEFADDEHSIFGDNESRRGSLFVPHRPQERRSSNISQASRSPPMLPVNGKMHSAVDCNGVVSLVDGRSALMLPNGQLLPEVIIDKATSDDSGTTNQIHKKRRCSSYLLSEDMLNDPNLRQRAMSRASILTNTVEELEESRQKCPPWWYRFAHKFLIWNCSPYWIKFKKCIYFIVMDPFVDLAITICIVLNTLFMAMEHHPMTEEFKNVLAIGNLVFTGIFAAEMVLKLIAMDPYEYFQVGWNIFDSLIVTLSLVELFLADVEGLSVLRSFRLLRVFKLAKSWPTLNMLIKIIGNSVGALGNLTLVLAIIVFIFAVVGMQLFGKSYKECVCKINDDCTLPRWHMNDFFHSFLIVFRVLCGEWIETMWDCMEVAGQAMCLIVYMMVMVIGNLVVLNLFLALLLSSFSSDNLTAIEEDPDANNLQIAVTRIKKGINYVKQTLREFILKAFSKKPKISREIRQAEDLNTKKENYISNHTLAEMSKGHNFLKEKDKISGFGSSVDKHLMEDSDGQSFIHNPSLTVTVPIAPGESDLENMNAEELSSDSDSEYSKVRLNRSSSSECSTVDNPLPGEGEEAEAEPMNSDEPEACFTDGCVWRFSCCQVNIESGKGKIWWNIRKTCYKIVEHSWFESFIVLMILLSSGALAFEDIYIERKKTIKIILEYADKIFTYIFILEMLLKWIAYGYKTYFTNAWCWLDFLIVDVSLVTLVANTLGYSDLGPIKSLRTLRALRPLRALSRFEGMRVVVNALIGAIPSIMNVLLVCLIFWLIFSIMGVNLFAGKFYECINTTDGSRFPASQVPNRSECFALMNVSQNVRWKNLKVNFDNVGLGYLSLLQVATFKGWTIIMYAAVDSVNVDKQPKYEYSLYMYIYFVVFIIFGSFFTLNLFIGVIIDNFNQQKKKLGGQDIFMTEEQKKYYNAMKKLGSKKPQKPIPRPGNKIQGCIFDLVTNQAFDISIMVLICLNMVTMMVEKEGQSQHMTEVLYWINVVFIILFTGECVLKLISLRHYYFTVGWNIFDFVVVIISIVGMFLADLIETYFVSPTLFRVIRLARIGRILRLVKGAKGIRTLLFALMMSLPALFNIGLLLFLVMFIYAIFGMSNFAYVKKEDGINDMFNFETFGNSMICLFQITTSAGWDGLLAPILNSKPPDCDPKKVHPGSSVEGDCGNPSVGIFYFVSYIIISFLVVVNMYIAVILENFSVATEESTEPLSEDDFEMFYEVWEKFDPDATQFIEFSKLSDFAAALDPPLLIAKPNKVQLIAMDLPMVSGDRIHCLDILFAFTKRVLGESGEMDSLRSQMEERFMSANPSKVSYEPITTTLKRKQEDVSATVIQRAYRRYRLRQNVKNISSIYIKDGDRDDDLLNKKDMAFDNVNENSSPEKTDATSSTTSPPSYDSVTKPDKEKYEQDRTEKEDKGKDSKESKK
Voltage-gated inwardly rectifying potassium channel KCNH2, sequence (Q12809 whole entry): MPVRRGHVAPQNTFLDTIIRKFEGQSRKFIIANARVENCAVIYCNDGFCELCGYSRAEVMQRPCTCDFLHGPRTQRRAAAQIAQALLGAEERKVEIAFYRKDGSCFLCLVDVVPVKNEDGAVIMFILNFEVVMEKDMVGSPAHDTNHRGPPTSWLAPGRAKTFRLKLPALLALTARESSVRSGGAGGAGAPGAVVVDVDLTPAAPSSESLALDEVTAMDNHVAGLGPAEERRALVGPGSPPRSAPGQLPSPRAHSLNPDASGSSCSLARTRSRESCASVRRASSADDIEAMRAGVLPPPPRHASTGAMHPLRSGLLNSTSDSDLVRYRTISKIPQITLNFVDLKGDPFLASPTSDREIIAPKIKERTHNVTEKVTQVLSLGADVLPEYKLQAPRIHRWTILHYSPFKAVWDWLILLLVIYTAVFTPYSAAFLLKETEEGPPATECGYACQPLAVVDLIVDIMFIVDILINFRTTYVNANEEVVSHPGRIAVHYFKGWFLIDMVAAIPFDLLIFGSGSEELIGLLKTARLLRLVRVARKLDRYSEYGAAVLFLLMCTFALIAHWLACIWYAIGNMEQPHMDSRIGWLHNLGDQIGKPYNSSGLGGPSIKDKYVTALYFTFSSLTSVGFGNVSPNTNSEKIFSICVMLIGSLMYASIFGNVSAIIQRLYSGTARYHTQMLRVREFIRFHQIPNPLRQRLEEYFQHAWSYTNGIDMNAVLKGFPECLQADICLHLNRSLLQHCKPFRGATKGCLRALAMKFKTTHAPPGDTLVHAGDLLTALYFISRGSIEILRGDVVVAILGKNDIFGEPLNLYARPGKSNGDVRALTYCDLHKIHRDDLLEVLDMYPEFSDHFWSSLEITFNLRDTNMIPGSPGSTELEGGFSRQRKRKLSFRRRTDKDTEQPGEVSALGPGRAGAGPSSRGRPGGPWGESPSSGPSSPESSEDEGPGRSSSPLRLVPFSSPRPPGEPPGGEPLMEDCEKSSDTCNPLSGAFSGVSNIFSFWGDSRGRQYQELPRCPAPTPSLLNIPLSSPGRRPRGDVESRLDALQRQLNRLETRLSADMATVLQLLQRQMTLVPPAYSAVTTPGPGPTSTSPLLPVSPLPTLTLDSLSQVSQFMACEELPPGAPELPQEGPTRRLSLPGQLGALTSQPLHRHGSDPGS

In the case of `CCCCCCCSc1nc(N)cc(=O)[nH]1`, the IC50 [1] is reported as 400 nM, the clearance [2] is reported as 108 mL/min/kg and the IC50 [3] is reported as 1400 nM. It also gave a solubility [4] of 2 µg/mL (≈ 8.29 µM), a half-life [5] of 0.25 h and a Papp at 5 µM (MDR1 (P-gp)) of 21 ×10⁻⁶ cm/s. For the same molecule, the Ki [6] was over 15000 nM, the Vd [7] was 1.3 L/kg and the solubility [8] was 14 µg/mL (≈ 58 µM). For the same molecule, the Ratio (LLC-PK1) was 1.1, the IC50 [9] was 940 nM and the IC50 [10] was 1200 nM. For the same molecule, the solubility [11] was 3 µg/mL (≈ 12.4 µM).

`Nc1cc(=O)[nH]c(SCc2ccc(Cl)cc2)n1` showed an IC50 [9] of 4700 nM.

In the case of `CC(C)(C)c1ccc(CSc2nc(N)cc(O)n2)cc1`, the Drug metabolism (Hepatocyte) is reported as “Active”, the IC50 [1] is reported as 340 nM and the clearance [2] is reported as 85 mL/min/kg. For the same molecule, the IC50 [3] was 2200 nM, the solubility [4] was 5 µg/mL (≈ 17.3 µM) and the half-life [5] was 2.7 h. For the same molecule, the Papp at 5 µM (MDR1 (P-gp)) was 27 ×10⁻⁶ cm/s, the Vd [7] was 7.9 L/kg and the solubility [8] was 67 µg/mL (≈ 232 µM). For the same molecule, the IC50 [9] was 680 nM, the IC50 [10] was 300 nM and the solubility [11] was 4 µg/mL (≈ 13.8 µM).

In the case of `Nc1cc(=O)[nH]c(SCc2ccc(OC(F)(F)F)cc2)n1`, the IC50 [9] is reported as 2200 nM.

Work on `CC(C)(C)OC(=O)Nc1cc(=O)[nH]c(SCc2ccc(C(C)(C)C)cc2)n1` yielded an IC50 [9] of 7800 nM.

`Cn1c(N)cc(=O)nc1SCc1ccc(C(C)(C)C)cc1` showed an IC50 [9] of over 30000 nM.

In the case of `CC(C)(C)c1ccc(CSc2nc(NS(C)(=O)=O)cc(=O)[nH]2)cc1`, the IC50 [9] is reported as over 30000 nM.

In the case of `CC(C)(C)c1ccc(CSc2nc3[nH]cnc3c(=O)[nH]2)cc1`, the IC50 [9] is reported as over 30000 nM.

With `CC(C)(C)c1ccc(CSc2nc(O)cc(=O)[nH]2)cc1` the IC50 [9] was over 30000 nM.

For `CC(C)(C)c1ccc(CSc2nc(N)c(N)c(=O)[nH]2)cc1`, the IC50 [9] was over 30000 nM.

`N#Cc1ccc(CSc2nc(N)cc(O)n2)cc1` gave an IC50 [9] of over 30000 nM.

With `CC(C)CSc1nc(N)cc(=O)[nH]1` the IC50 [9] was over 30000 nM.

In the case of `COc1cc(N)nc(SCc2ccc(C(C)(C)C)cc2)n1`, the IC50 [9] is reported as over 30000 nM.

`CC(C)(C)c1ccc(CSc2nc(N)c(Cl)c(=O)[nH]2)cc1` gave an IC50 [9] of 4300 nM.

Work on `CC(C)(C)c1ccc(CSc2nccc(=O)[nH]2)cc1` yielded an IC50 [9] of over 30000 nM.

`CS(=O)(=O)c1ccc(CSc2nc(N)cc(=O)[nH]2)cc1` showed an IC50 [9] of over 30000 nM.

`Cn1c(SCc2ccc(C(C)(C)C)cc2)nc(N)cc1=O` showed an IC50 [1] of 80 nM, a clearance [2] of 18.3 mL/min/kg and an IC50 [3] of 500 nM. For the same molecule, the solubility [4] was 10 µg/mL (≈ 33 µM), the Activity (Rattus norvegicus [12]) was 81% and the Kp [13] was 3.3. It also gave a half-life [5] of 3.9 h, a Papp at 5 µM (MDR1 (P-gp)) of 16 ×10⁻⁶ cm/s and a Ki [6] of over 15000 nM. For the same molecule, the Vd [7] was 2.6 L/kg, the Activity (Rattus norvegicus [14]) was 98% and the solubility [8] was 14 µg/mL (≈ 46.1 µM). For the same molecule, the Ratio (LLC-PK1) was 1, the IC50 [9] was 420 nM and the IC50 [10] was 200 nM. It also gave a solubility [11] of 1 µg/mL (≈ 3.3 µM).

For `CC(C)(C)c1ccc(CSc2nc(NC(=O)C3CC3)cc(=O)[nH]2)cc1`, the Stability (Liver microsomes [15]) was “Unstable”, the Stability (Liver microsomes [16]) was “Unstable” and the IC50 [9] was 2500 nM.

With `CC(=O)Nc1cc(=O)[nH]c(SCc2ccc(C(C)(C)C)cc2)n1` the Stability (Liver microsomes [15]) was “Unstable”, the Stability (Liver microsomes [16]) was “Unstable” and the IC50 [9] was 1200 nM.
